Source: publication PMC11750580 (Toxicology Reports, 2024)

Tests used:
[1] = target: T1, human aryl hydrocarbon receptor (AhR) (Homo sapiens, UniProt P35869); details: HepG2-AhR Lucia cells
T1 sequence (P35869 11-848): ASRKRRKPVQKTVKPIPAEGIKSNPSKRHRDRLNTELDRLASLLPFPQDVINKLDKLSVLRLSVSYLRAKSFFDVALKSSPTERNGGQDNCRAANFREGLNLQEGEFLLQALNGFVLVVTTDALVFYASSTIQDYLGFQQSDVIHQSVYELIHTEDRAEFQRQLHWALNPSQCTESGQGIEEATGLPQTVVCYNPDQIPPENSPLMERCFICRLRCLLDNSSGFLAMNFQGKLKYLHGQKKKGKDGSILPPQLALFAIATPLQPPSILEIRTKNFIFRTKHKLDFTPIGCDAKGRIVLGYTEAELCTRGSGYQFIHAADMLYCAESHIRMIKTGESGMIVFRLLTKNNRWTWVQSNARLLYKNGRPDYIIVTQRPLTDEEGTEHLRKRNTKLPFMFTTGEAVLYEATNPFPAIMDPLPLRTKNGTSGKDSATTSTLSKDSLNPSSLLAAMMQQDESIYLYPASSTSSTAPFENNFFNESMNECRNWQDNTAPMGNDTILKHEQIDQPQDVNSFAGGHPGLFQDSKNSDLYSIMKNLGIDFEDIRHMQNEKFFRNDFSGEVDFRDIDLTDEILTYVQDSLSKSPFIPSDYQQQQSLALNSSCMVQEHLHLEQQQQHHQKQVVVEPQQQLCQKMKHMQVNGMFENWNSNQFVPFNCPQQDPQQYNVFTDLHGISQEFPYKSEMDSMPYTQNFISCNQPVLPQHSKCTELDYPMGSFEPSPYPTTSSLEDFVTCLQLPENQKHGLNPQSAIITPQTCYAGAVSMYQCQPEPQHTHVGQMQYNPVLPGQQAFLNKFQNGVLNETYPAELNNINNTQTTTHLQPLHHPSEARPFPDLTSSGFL

[2] = MTT cytotoxicity, HepG2; assay type: cell-based; details: human, HepG2 cells
[3] = system: HepaRG cells; assay: MTT cytotoxicity, HepaRG; assay type: cell-based, human; details: HepaRG, 24 h exposure, MTT, average ± SD
[4] = MTT cytotoxicity, HepaRG; assay type: cell-based, human; details: human, HepaRG cells (differentiated)
[5] = MTT cytotoxicity, Caco-2; assay type: cell-based; details: human, Caco-2 cells
[6] = system: Caco-2 cells; assay: Cell proliferation and migration; assay type: cell-based, human; details: for effect on growth and proliferation vs media control: Caco-2, any tested concentration (0.1, 1, 10 µM); for effect on cell proliferation rate vs media control: Caco-2, 10 µM, p < 0.05; for proliferation speed compared to control (100 %): Caco-2, 1 µM, 24 h
Outline: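 Cells were seeded at 100,000 cells/mL in 48-well plates and grown to 90–100 % confluence. Each monolayer was scratched with a pipette tip. Medium was then replaced with exposure medium containing 0.1, 1 or 10 µM test compound; cytochalasin D (1 mM) was the positive control. Wells were imaged by automated phase-contrast microscopy every 30 min for 24 h. Read-outs were cell-free area (mm2) and proliferation rate relative to media control (n = 8–16; one-way ANOVA, Dunnett's).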

[7] = MTT cytotoxicity, T47D; assay type: cell-based; details: human, T47D cells
[8] = MTT cytotoxicity, MSC; assay type: cell-based, human; details: human, adipose-derived mesenchymal stem cells (MSC)
[9] = MTT cytotoxicity, MRC-5; assay type: cell-based; details: human, MRC-5 cells
[10] = target: T1, human aryl hydrocarbon receptor (AhR); assay: cell-based
[11] = system: CYP1A genes; details: HepaRG cells; cited from earlier work
[12] = system: Caco-2 cells; details: cited from earlier work
[13] = Indole derivatives quantification in cell media; assay type: physicochemical; details: after 24 h of incubation
Outline: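 Test compounds in cell media were measured by reversed-phase HPLC with fluorescence detection on a C18 column (2.2 µm, 150 × 2.1 mm) at 30 °C. A binary gradient ran from 50 mM KH2PO4 (pH 3.3) to that buffer/acetonitrile 700:300. Excitation was 270 nm and emission 350 nm. Compounds were identified by co-chromatography with authentic standards and quantified by peak area.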

[14] = system: V79–4 Chinese hamster fibroblasts; details: V79–4, 300 µM; cited from earlier work
[15] = system: V79 379 A cells; details: 0.1 mM, 2-hour exposure; cited from earlier work
[16] = system: MRC-5 cells; details: MRC-5, 30 µg/mL, exposure duration not specified; ref Yap et al. 52; cited from earlier work
[17] = system: Caco-2 cells; details: Caco-2, 500–1000 µM, 72-hour exposure; ref Tomii et al. 31; cited from earlier work
[18] = system: adipose-derived mesenchymal stem cells (MSC); assay: MTT cytotoxicity, MSC; assay type: cell-based, human; details: MSC, 24 h exposure, MTT, average ± SD
[19] = system: MCF-7 cells; details: MCF-7, 100 µM; cited from earlier work
[20] = system: goats; details: oral, 0.16 g/kg body weight, within 4–24 h; cited from earlier work

Row | SMILES | AhR agonist character [1] | EC50 at 24 h [2] | EC50 at 24 h [4] | EC50 at 24 h [5] | EC50 at 24 h [7] | EC50 at 24 h [8] | EC50 at 24 h [9] | EC50 [10] | effect on cell proliferation rate vs media control [6] | other results
1 | O=c1cc(-c2ccccc2)oc2ccc3ccccc3c12 [BNF, β-naphthoflavone, reference compound] | partial agonists |  |  |  |  |  |  |  |  | 
2 | c1ccc2c(c1)cc1ccc3cccc4ccc2c1c34 [BaP, benzo[a]pyrene, reference compound] | partial agonists |  |  |  |  |  |  |  |  | 
3 | O=C(O)CCc1c[nH]c2ccccc12 [IPA, indole-3-propionic acid] | strong agonists | > 100000 nM | > 100000 nM | > 100000 nM | 2020 ± 130 nM | 400 ± 140 nM | 910 ± 100 nM | 110 nM |  | Cytotoxic evaluation (EC50) [3]: no sensitivity; effect on growth and proliferation vs media control [6]: no significant differences
4 | Cc1cccc2[nH]ccc12 [4-MI] |  |  |  |  |  |  |  |  |  | induction of CYP1A gene expression [11]: comparable to TCDD
5 | O=C(O)c1c[nH]c2ccccc12 [I3CA, indole-3-carboxylic acid] | strong agonists | > 100000 nM | 53000 ± 12100 nM | > 100000 nM | > 100000 nM | 640 ± 310 nM | 520 ± 80 nM | 880 nM | significant reduction in cell proliferation rates | 
6 | Cn1ccc2ccccc21 [1-MI] |  |  |  |  |  |  |  |  |  | induction of CYP1A genes, % of the level of TCDD [11]: about 50%
7 | O=Cc1c[nH]c2ccccc12 [I3A, indole-3-aldehyde] | strong agonists | > 100000 nM | 1980 ± 730 nM | > 100000 nM | > 100000 nM | 1870 ± 830 nM | 49800 ± 14500 nM | 40 nM | significant reduction in cell proliferation rates | proliferation speed compared to control (100 %) [6]: 71.3 ± 5.1%; reduction in cell viability ([12]; Caco-2, 160 µM, ref Liu et al. 30): 89.6%
8 | c1ccc2[nH]ccc2c1 [Indole, indole] | weak AhR ligand | > 100000 nM | > 100000 nM | > 100000 nM | > 100000 nM | > 100000 nM | > 100000 nM | 32100 nM | significant reduction in cell proliferation rates | recovery rate in cell media (actual vs nominal concentration) [13]: exceeding 100%; concentration inducing toxic effects ([12]; Caco-2): 5000 µM
9 | Cc1ccc2cc[nH]c2c1 [6-MI] |  |  |  |  |  |  |  |  |  | induction of CYP1A gene expression [11]: comparable to TCDD
10 | O=Cc1ccc2cc[nH]c2c1 [indole-6-carboxaldehyde] |  |  |  |  |  |  |  |  |  | toxicity [14]: no toxicity
11 | Clc1cc2c(cc1Cl)Oc1cc(Cl)c(Cl)cc1O2 [TCDD, 2,3,7,8-tetrachlorodibenzo-p-dioxin, reference compound] |  |  |  |  |  |  |  | 0.3 to 2.3 nM |  | 
12 | O=C(O)Cc1c[nH]c2ccccc12 [IAA, indole-3-acetic acid] |  | > 100000 nM | 2210 ± 320 nM | 520 ± 120 nM | 1680 ± 460 nM | > 100000 nM | 2550 ± 1950 nM |  |  | cytotoxic response [15]: did not show a cytotoxic response; effect on growth and proliferation vs media control [6]: no significant differences; cytotoxic effects [16]: no cytotoxic effects; effect on cell count and cytotoxicity (LDH assay) [17]: reduced Caco-2 cell count without causing cytotoxicity; Cytotoxic evaluation (EC50) [18]: did not show toxicity; cytotoxicity [19]: did not show cytotoxicity
13 | Cc1c[nH]c2ccccc12 [3-MI, 3-methylindole] | partial agonists | > 100000 nM | 66400 ± 21800 nM | > 100000 nM | > 100000 nM | 330 ± 100 nM | 21900 ± 8060 nM | 1400 nM | significant reduction in cell proliferation rates | induction of CYP1A genes, % of the level of TCDD [11]: about 50%; pulmonary toxicity findings [20]: severe pulmonary edema, denuded bronchioles, and necrotic alveolar cells; effect on cell proliferation vs media control ([6]; Caco-2, 0.1 µM): significant decrease in proliferation; proliferation speed compared to control (100 %) [6]: 68.2 ± 7.4%
